# MPTP block: permeability transition pore inhibition. isolated mouse mitochondria, Ca2+ swelling absorbance, 30 min. inhibition, % at 10 µM. hit rate 1.4% among 360,000. AID 602449;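 active means inhibition of 50% or more, scaled per plate between neutral and stimulator controls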;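 further: 0% = DMSO wells given calcium and 100% = 1 mM EGTA wells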
# ADAM10 inh: inhibitors of human ADAM10 | O14672 | recombinant ADAM10, EDANS/DABCYL FRET peptide cleavage, 3 h | inhibition, % at 7 µM | hit rate 0.62% among 370,000 | AID 720582;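 active means inhibition above a per-campaign cutoff equal to the mean of compounds falling between control-based bounds plus 3 SD, cut at about 20% in these data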;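 further: 0% = DMSO wells while the 100% control is not disclosed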
# ADAM17 inh: ADAM17 inhibition, QFRET primary screen. P78536. recombinant ADAM17, EDANS/DABCYL FRET peptide cleavage. inhibition, % at 6.95 µM. hit rate 0.83% among 370,000;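 active means inhibition above the mean of compounds lying between control limits plus 3 SD, set per campaign, cut at about 8.5% in these data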;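 further: 0% = DMSO-only wells as the low control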
# Target sequence (P78536 215-824 limits assumed): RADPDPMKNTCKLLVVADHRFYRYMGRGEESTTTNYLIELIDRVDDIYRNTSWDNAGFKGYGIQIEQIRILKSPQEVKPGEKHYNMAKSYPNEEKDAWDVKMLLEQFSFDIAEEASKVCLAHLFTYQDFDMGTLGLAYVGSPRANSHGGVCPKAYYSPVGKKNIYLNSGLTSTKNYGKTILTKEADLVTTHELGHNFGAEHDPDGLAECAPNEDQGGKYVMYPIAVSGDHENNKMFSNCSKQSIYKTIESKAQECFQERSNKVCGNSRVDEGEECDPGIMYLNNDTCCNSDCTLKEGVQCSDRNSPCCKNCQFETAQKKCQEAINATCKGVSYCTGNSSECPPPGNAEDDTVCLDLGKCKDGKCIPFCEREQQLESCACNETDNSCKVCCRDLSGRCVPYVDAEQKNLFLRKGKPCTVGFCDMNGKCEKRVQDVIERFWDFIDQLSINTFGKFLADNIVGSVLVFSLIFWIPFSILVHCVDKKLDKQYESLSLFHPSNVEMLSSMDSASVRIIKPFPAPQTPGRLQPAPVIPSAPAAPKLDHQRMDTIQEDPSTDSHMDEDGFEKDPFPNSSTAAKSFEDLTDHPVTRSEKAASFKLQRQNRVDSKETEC
# Lipid droplet: modulators of hepatic lipid droplet formation; AML12 mouse hepatocytes, oleate lipid droplets, BODIPY imaging; inhibition, % at 6.5 µM; hit rate 0.4% among 240,000; AID 1656;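 active means lipid droplet intensity inhibited by at least 50%, with more than 500 cells counted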
#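 Assay system: AML12 mouse liver cells | Compound dosing: One dose, 6.5 µM compound | Read-out basis: Droplet intensity reduction, % inhibition | Measured by: Fluorescence imaging, 20x objective, two fields per well | Schedule: Overnight treatment with compound plus oleate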
# aDG glyco up: increases alpha dystroglycan glycosylation | Pro5-aDG cells, alpha-DG glycosylation AlphaScreen (IIH6); 0% Pro5, 100% B10-LARGE cell signal | activation, % at 10 µM | hit rate 0.22% among 360,000 | AID 624168;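 active means activation of at least 8% versus controls, or a plate z-score of at least 8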;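 further: Pro5 are CHO cells carrying HIG-tagged alpha-DG that lacks glycosylation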
# V-ATPase pHluor: yeast V-ATPase proton transport regulation by pHLuorin; response, % at 10 µM; S. cerevisiae, pHLuorin cytosolic pH fluorescence; hit rate 0.37% among 350,000; in the data active means response mostly above about 7.3%, no sharp cut-off; inactive means mostly below about 5.4%; further: actives read high
# ADAM10 counter: counter-screen for ADAM17 exosite inhibitors: inhibitors of human ADAM10 | shares compounds with ADAM17 inh | recombinant ADAM10, EDANS/DABCYL FRET peptide cleavage, 3 h | inhibition, % at 6.95 µM | hit rate 47% among 2,900 | AID 743256;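 active means mean inhibition over the triplicate runs exceeds the activity threshold set in the earlier primary screen, cut at about 20% in these data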;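 further: 0% = DMSO wells and 100% = marimastat wells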
# ADAM17 confirm: human ADAM17 inhibition, confirmation. hit rate 65% among 2,900. recombinant ADAM17, EDANS/DABCYL QFRET peptide cleavage. shares compounds with ADAM17 inh. inhibition, % at 6.95 µM. AID 743257;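 active means mean inhibition across replicates above the hit cutoff set in the primary screen, cut at about 8.5% in these data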;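 further: 0% = DMSO wells and 100% = marimastat wells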
# Starred values were filed as active, the others as inactive; nt = not tested or not shown. Rows were chosen to be rich in hits. Some 3.1% of all compounds tested hit in one or more screens of this group.
SMILES,MPTP block,ADAM10 inh,ADAM17 inh,Lipid droplet,aDG glyco up,V-ATPase pHluor,ADAM10 counter,ADAM17 confirm
Cc1cnn(CCC(=O)NNC(=S)Nc2ccccc2)c1,-2,10,12*,nt,0,0,9,7
O=C(CSc1nnc(-c2cccnc2)n1-c1ccc(Cl)cc1)Nc1ccc(S(=O)(=O)Nc2nccs2)cc1,nt,4,1,nt,nt,nt,nt,nt
CCc1ccc2nc(N(CCN(C)C)C(=O)/C=C/c3cccs3)sc2c1,1,nt,nt,5,0,1,nt,nt
Cc1ccc(S(=O)(=O)NN=C2CCCc3ccccc32)cc1,3,-11,-1,nt,0,-3,nt,nt
COc1ccc(CCN(C(=O)C(F)(F)F)C(C(=O)NC2CCCCC2)c2ccc(C)s2)cc1 (stereo unspecified),4,3,9.1*,nt,0,2,-2,1
CN(C(=O)CCN1CCCO1)C1CCCN(Cc2ccccc2F)C1 (stereo unspecified),0,-2,9.0*,-14,0,0,15,7
CCCCSc1nc(C)cc(SCC(=O)N/N=C/c2cccc(OC)c2O)n1,21,11,14*,nt,0,-2,2,8
Nc1ncnc2c1ncn2[C@@H]1O[C@H](CNCc2ccc(-c3cc(C(F)(F)F)ccc3Cl)o2)[C@@H](O)[C@H]1O,-1,6,10*,nt,0,0,-5,2
COc1ccc(-n2c(SCC(=O)Nc3cc(C)c(NC(=O)c4ccccc4)cc3OC)nnc2-c2cccnc2)cc1,nt,0,-1,nt,nt,nt,nt,nt
O=C(C[C@@H]1C/C=C\CCC(=O)OC[C@@H]2CCCN2C1=O)N[C@@H](CO)Cc1ccccc1,0,3,8.9*,nt,0,2,4,3
O=[N+]([O-])c1cc(Cl)c(O)c2ncccc12,-23,15,10*,-1,0,3,20,11*
CCOC(=O)[C@]12CCC=C1N(Cc1cccc3ccccc13)C(=O)[C@H](CC(=O)NCc1cccs1)C2,-2,13,11*,nt,0,nt,20*,12*
COC(=O)[C@]1(C)CN(C(=O)OC(C)(C)C)C2=C1C(=O)C[C@](C)(C(=O)OC(C)(C)C)C2,nt,-3,-5,nt,nt,nt,nt,nt
CC1=Nc2cc(C(=O)NCCN3CCOCC3)ccc2Sc2c(C)ccc(C)c21,-4,1,9.3*,-15,0,5,-15,0
COc1ccc(C)cc1S(=O)(=O)N(CC(=O)NCc1ccc(Cl)cc1)Cc1ccccc1,-2,19,9.7*,-6,0,1,31*,17*
COC(=O)c1cnn(-c2ccc(F)cc2F)c1/C=N/NC(=S)Nc1ccccc1,nt,7,8,nt,nt,nt,nt,nt
O=S(=O)(NCCc1ccc(F)cc1)c1cc(C(F)(F)F)ccc1Br,1,19,9.9*,nt,0,0,22*,11*
C/C(=N\N=C1\NC(=O)CS1)c1cccs1,-2,16,11*,12,0,0,9,7
O=C(CN(CCc1ccccc1)S(=O)(=O)c1cccs1)N1CCOCC1,nt,-4,-2,nt,nt,nt,nt,nt
CC1(C(=O)NCc2cccc(C(F)(F)F)c2)CCN1Cc1ccc(-c2ccccc2)o1 (stereo unspecified),-2,13,13*,nt,0,nt,16,10*
Cc1ccc(-c2csc(Nc3ccccn3)n2)cc1,0,8,9.0*,6,0,-1,27*,16*
CCCCCCC/C=C(\C)[C@@H](O)[C@@H](C)C(=O)N1CCC[C@@H]1C(=O)O[C@H](C(=O)O[C@@H](C)C(=O)O)[C@@H](C)CC,nt,-2,-4,nt,nt,nt,nt,nt
Cn1cc(C(=O)c2ccc(Cl)cc2Cl)cc1C(=O)N/N=C(\N)COc1ccccc1,3,10,1,-42,0,-1,nt,nt

# Bioassay records (PubChem BioAssay)
